# Data published in article PMC4547362 (Molecular cancer therapeutics, 2015).
# Where two headings read alike, the source gives them in different places.
# Tests used:
# Stat5a/b [1] = assay: Stat5a/b activation and transcriptional activity, side-by-side with IST5-002; format: cell-based
# Stat3 [2] = target: T1, Stat3 (Homo sapiens, UniProt P40763); assay: IL-6-induced Stat3 nuclear translocation in DU145 cells, immunofluorescence; format: cell-based; settings: IL-6 5 nM, IST5-002 even at 50 μM
# Stat5a [3] = target: T2, Stat5a (Homo sapiens, UniProt P42229); assay: Stat5a luciferase reporter gene assay; format: cell-based; settings: read-out: IC50, transcriptional activity of Stat5a; PC-3 cells, β-casein-luciferase, hPrl 10 nM 16 h
# T2 sequence (P42229 1-794): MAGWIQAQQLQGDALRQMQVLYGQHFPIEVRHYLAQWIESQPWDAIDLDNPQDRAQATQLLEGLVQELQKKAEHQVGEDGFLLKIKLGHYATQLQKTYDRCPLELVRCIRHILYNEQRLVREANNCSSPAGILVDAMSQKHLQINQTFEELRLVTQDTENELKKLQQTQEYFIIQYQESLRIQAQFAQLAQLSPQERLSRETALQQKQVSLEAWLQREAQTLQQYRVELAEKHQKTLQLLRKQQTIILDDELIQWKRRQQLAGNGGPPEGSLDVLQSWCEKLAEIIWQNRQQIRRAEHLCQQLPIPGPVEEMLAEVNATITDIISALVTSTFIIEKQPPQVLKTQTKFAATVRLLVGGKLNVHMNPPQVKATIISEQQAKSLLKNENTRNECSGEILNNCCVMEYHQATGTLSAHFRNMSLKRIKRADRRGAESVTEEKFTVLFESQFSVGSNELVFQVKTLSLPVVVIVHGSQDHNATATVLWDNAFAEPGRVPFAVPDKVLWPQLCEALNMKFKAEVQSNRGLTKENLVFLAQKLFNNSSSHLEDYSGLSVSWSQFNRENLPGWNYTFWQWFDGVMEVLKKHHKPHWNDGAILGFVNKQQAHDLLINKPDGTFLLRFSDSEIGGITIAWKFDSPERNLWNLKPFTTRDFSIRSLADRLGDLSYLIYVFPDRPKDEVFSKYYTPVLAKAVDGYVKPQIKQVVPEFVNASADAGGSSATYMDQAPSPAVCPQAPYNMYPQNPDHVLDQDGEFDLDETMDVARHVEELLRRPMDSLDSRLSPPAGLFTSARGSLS
# Stat5b = Stat5b (Homo sapiens, UniProt P51692); assay: Stat5b luciferase reporter gene assay; format: cell-based; settings: read-out: IC50, transcriptional activity of Stat5b; PC-3 cells, β-casein-luciferase, hPrl 10 nM 16 h
# Stat5a/b [4] = target: T3, Stat5a/b (Homo sapiens, UniProt P42229+P51692); assay: Bcr-Abl-driven Stat5a/b phosphorylation in K562 cells, immunoblot; format: cell-based; settings: 3 h
# Bcr-Abl = Bcr-Abl (Homo sapiens, UniProt P00519+P11274); assay: Bcr-Abl tyrosine phosphorylation in K562 cells, immunoblot; format: cell-based
# Stat5a/b [5] = target: Stat5a/b (Mus musculus, UniProt P42230+P42232); format: cell-based; settings: read-out: IC50, phosphorylation of Stat5a/b; HC-11 cells, 2 h, then hPrl 30 min
# Stat5a/b [6] = target: T3, Stat5a/b; assay: Cell-based immunoassay for tyrosine-phosphorylated Stat5a/b in T47D cells; settings: read-out: IC50, phosphorylation of Stat5a/b, 2 h, then hPrl
# Jak2 = Jak2 (Homo sapiens, UniProt O60674); assay: Jak2 phosphorylation in CWR22Rv1 cells, immunoprecipitation and immunoblot; format: cell-based
# panel of 50 kinases = assay: Kinase activity profiling; format: biochemical; settings: 1 μM final concentration
# In short: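 Split-luciferase binding format, with the test compound first checked for false-positive activity against split-luciferase. Each Cfluc-kinase was co-translated with Fos-Nfluc in rabbit reticulocyte lysate at 30 C for 90 min. Lysate was incubated 30 min at room temperature with DMSO or 1 μM (final) test compound, then 1 h with a kinase-specific probe.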
# Stat5a [7] = target: T2, Stat5a; assay: Stat5a dimerization by co-immunoprecipitation in PC-3 cells; format: cell-based; settings: read-out: IC50, Stat5a dimerization, FLAG- and MYC-tagged Stat5a, hPrl 10 nM 30 min
# Stat5a [8] = target: T2, Stat5a; assay: Prl-induced nuclear translocation of Stat5a in PC-3 cells, immunofluorescence; format: cell-based; settings: 2 h, hPrl 10 nM 30 min
# In short: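 PC-3 cells were infected with adenoviral wild-type Stat5a and prolactin receptor (MOI 4), serum-starved, pretreated 2 h with test compound or control compound, and stimulated 30 min with 10 nM prolactin. Fixed cells were stained with rabbit anti-Stat5 pAb (1:200) and fluorescein goat anti-rabbit IgG (1:200).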
# Stat5a/b [9] = target: Stat5a/b (Homo sapiens, UniProt P42229); assay: EMSA of Stat5a/b binding to DNA; format: cell-based; settings: 25 μM, COS-7 cells, compared to Ctrl-treated cells
# In short: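 COS-7 cells were transiently co-transfected with Stat5a and prolactin receptor plasmids, then serum-starved 10 h. They were pretreated 2 h with test compound or control compound and stimulated 30 min with 10 nM human prolactin. DNA binding was probed with the beta-casein gene Stat5 response element.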
# Stat3 [10] = target: T1, Stat3; assay: Stat3 luciferase reporter assay in LNCaP cells; format: cell-based; settings: 6.0 μM, IL-6 50 ng/ml 16 h
# In short: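 LNCaP cells were co-transfected with Stat3 (0.25 μg), IL-6 receptor (0.25 μg), Stat3-luciferase reporter (0.5 μg) and a normalisation plasmid (0.025 μg). Cells were serum-starved 10 h, pretreated with 6.0 μM test compound or control compound, and stimulated 16 h with 50 ng/ml IL-6. Relative luciferase activity is reported as the mean ± S.E. of three independent experiments run in triplicate.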
# Bcl-xL and cyclin D1 = assay: Expression of Stat5a/b target genes cyclin D1 and Bcl-xL in PC cells, immunoblot; format: cell-based, human; settings: CWR22Rv1 and LNCaP cells, 48 h or 25 μM time course
# [11] = test system: Stat5a/b target genes in K562 cells; assay: RNA expression profiling of K562 cells; format: cell-based; settings: 5 μM, 48 h
# In short: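 RNA from vehicle- and test compound-treated cells, alongside Stat5a/b-shRNA and scramble-shRNA cells, was profiled in triplicate on Affymetrix Human Gene 1.0 ST arrays. Differential expression versus the matching control used t-tests with false discovery rate correction.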
# CWR22Rv1 cells [12] = assay: Dead cell count by trypan blue exclusion, CWR22Rv1; format: cell-based, human; settings: 25 μM, 24 h
# CWR22Rv1 cells [13] = assay: Nucleosomal DNA fragmentation ELISA, CWR22Rv1; format: cell-based, human; settings: 25 μM, 24 h, CWR22Rv1, parallel wells
# caspase-3 = assay: Caspase-3 activation assay, CWR22Rv1; format: cell-based, human; settings: 12.5 μM, CWR22Rv1, 72 h
# In short: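 CWR22Rv1 cells were exposed to 12.5 μM test compound or vehicle for set periods. Caspase-3 was captured with anti-caspase-3 mAb, and its cleavage of AFC substrate was read fluorometrically at 505 nm. In the rescue arm, cells were first infected with adenovirus carrying constitutively active Stat5a (MOI 2).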
# LNCaP and CWR22Rv1 cells = assay: Cell cycle analysis of PC cells; format: cell-based, human; settings: LNCaP and CWR22Rv1, 72 h
# In short: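 LNCaP and CWR22Rv1 cells were treated with test compound, vehicle or control compound for up to 72 h. Cells were fixed, stained with propidium iodide plus RNase A, and analysed by flow cytometry in the FL-2 channel.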
# CWR22Rv1 cells [14] = assay: Viability of CWR22Rv1 cells after Stat5a/b shRNA or control shRNA, trypan blue; format: cell-based, human; settings: 12.5 μM, 48 h
# [15] = test system: A549, CAPAN, T47D, HT1080, HepG2, COS-7, RC170N, CWR22Rv1, K562 cells; format: cell-based
# [16] = test system: CWR22Rv1 xenograft tumors; assay: CWR22Rv1 prostate cancer xenograft tumor growth in nude mice; format: in vivo; settings: for decrease of nuclear Stat5a/b content in tumors: compared to vehicle (HPC)
# In short: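 Castrated male athymic nude mice got 60-day sustained-release DHT pellets 3 days before s.c. flank inoculation of 1.5 × 10⁷ CWR22Rv1 cells in Matrigel (one tumor/mouse). After one week, mice were randomised (10/group) to daily i.p. test compound in 0.3% HPC (25, 50, 100 mg/kg), HPC alone or no treatment for 10 days. Tumors were measured three times weekly; volume = 3.14 × length × width × depth/6. Nuclear Stat5/Stat3 in harvested tumors were compared by mixed-model ANOVA with Bonferroni-adjusted pairwise tests.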
# patient-derived PCs = assay: Ex vivo organ explant culture of patient-derived prostate cancers; parameters: species or system human; settings: 7 days ex vivo explant organ culture
# In short: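 Patient-derived prostate cancers from radical prostatectomies (n=11, Gleason 7) were grown as explant organ cultures for 7 days with test compound or control compound at set concentrations. A pre-culture zero sample was formalin-fixed for baseline nuclear Stat5a/b. Explants were scored by Stat5a/b immunohistochemistry and TUNEL.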
# [17] = test system: K562, KCL22 and BV173 cells (parental and imatinib-resistant); assay: Growth of CML cell lines, trypan blue cell counts and colony formation; format: cell-based; settings: 5 μM, trypan blue exclusion and colony formation assay
# [18] = test system: CML-blast crisis cell lines; assay: Cell cycle analysis of CML cells; format: cell-based; settings: 5 μM, 48 h
# primary CML cells = assay: Colony formation of primary CML-chronic phase cells from patients; format: cell-based, human; settings: three CML-chronic phase patients, methylcellulose
# PAK1/2 = PAK1/2 (Homo sapiens, UniProt Q13153+Q13177)
# [19] = test system: SUP-B15, 12878 and 3798 cell lines; assay: Cell viability; settings: 48 h, MTT
# Stat1 = settings: cited from earlier work
# Stat5 = settings: cited from earlier work
# [20] = side-by-side with IST5-002, data not shown
# T1 sequence (P40763 whole entry): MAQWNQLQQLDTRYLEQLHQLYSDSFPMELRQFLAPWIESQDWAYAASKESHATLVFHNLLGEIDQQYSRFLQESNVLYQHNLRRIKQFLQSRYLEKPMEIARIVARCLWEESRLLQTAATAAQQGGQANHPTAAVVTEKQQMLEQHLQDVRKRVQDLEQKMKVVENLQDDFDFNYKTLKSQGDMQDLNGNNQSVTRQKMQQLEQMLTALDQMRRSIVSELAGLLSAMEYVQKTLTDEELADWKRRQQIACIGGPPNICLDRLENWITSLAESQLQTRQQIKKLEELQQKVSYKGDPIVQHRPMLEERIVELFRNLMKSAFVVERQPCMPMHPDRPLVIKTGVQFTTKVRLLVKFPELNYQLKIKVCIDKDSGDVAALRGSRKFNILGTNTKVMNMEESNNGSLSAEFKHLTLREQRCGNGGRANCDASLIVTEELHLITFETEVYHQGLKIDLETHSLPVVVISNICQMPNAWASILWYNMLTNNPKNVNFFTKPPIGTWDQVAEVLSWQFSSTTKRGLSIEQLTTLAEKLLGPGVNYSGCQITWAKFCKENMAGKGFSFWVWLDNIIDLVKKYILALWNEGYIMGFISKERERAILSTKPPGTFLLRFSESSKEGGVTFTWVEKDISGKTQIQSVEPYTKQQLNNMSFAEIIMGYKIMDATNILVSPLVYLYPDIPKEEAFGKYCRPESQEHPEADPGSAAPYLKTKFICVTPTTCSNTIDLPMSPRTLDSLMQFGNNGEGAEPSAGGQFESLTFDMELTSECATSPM
# T3 sequence (P51692 whole entry, one chain of several): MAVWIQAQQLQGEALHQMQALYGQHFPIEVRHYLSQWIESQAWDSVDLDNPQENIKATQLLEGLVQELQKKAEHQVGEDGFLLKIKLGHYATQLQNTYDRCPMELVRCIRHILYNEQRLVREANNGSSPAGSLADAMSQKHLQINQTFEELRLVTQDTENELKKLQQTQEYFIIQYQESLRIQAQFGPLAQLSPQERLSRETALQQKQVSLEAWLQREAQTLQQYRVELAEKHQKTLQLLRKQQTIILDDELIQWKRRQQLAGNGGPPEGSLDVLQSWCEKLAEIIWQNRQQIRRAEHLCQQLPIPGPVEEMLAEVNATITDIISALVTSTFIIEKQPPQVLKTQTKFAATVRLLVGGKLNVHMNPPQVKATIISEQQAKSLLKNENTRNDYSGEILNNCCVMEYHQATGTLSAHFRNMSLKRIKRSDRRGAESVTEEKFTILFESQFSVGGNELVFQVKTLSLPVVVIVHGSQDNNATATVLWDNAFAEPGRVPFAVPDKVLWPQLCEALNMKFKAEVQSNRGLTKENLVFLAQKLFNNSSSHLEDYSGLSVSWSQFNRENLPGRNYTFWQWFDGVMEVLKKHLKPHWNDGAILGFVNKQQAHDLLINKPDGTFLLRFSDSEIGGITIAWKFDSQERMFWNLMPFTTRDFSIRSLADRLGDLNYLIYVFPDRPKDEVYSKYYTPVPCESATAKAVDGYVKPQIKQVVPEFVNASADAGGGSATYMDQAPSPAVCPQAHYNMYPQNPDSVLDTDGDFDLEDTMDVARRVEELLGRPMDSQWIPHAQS
# Sequence of Stat5a/b (Mus musculus, UniProt P42230+P42232) (P42230 whole entry): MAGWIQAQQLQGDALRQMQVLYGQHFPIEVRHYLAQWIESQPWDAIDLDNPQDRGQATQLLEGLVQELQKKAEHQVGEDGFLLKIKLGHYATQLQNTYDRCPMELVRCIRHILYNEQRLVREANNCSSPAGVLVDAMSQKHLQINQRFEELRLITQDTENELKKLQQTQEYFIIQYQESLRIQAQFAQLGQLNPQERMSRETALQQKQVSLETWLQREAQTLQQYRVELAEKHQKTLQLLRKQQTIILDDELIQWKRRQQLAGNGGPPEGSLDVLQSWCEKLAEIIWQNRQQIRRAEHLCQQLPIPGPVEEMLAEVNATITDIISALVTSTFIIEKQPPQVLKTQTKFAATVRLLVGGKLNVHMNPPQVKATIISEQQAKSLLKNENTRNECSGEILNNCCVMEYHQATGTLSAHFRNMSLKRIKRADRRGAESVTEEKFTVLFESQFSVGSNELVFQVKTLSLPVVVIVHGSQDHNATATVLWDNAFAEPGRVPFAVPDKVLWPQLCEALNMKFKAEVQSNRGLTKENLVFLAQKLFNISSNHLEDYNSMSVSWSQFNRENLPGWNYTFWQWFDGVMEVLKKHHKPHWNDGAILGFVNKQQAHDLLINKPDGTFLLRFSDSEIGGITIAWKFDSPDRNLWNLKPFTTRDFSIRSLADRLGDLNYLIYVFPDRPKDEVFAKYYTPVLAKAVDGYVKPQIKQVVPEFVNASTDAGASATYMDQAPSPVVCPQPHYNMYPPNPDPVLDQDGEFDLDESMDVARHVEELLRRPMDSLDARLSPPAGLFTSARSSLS
# Sequence of Stat5a/b (Mus musculus, UniProt P42230+P42232) (P42232 whole entry): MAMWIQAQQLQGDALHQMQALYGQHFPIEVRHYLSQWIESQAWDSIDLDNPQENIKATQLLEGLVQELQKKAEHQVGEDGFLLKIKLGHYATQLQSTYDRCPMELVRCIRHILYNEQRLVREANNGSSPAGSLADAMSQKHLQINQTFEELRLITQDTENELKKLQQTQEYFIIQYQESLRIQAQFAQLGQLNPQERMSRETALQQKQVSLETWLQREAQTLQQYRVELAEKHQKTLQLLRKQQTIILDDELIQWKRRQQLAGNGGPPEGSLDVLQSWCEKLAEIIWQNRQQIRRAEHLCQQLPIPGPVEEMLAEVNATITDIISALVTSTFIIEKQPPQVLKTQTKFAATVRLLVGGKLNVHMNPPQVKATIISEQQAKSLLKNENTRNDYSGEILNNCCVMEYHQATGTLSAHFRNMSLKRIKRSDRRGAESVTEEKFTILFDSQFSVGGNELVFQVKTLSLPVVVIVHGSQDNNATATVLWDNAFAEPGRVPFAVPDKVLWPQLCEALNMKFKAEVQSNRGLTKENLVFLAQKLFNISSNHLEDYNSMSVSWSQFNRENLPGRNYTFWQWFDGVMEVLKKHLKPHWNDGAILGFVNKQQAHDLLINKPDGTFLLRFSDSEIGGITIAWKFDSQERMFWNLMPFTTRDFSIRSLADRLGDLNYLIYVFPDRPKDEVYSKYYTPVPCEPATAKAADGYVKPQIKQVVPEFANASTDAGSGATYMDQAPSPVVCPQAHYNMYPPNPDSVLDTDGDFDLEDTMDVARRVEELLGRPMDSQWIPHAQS
# Sequence of Stat5b (P51692 whole entry, species assumed): as the sequence (P51692 whole entry, one chain of several) above
# Sequence of Jak2 (O60674 whole entry): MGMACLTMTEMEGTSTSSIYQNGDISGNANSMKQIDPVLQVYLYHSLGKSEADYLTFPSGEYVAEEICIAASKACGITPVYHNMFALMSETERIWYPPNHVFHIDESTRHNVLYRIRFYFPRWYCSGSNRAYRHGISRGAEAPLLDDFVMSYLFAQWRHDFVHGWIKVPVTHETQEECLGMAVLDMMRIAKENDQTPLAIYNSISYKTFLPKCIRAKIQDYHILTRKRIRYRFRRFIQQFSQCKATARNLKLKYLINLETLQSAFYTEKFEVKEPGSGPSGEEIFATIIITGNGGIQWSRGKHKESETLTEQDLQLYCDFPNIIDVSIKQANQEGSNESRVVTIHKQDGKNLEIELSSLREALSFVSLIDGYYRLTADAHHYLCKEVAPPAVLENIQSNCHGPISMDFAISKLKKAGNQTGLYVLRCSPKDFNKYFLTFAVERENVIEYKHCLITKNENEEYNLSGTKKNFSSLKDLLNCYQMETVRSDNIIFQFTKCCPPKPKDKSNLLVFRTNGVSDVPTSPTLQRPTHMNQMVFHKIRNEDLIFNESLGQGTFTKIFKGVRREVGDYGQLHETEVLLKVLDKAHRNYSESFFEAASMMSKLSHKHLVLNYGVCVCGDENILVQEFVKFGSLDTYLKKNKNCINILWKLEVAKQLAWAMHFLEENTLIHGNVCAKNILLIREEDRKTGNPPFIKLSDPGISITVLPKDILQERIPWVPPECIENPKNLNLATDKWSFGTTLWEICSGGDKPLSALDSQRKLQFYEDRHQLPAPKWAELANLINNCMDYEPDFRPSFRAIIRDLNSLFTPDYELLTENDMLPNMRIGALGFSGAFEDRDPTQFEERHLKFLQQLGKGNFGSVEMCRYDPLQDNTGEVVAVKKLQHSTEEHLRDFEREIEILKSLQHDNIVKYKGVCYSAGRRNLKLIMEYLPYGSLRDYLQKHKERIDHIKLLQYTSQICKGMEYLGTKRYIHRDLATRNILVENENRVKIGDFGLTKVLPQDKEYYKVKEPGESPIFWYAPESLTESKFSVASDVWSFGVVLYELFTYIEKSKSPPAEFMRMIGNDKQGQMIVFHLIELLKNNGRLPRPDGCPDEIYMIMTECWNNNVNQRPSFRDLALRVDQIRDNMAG
compound,measurement,setting,value
Nc1ncnc2c1ncn2[C@@H]1O[C@@H]2COP(=O)(O)O[C@H]2[C@H]1O [cyclic AMP],effect on Stat5a/b activation and transcriptional activity,Stat5a/b [1],no effect
"Cc1cc(Nc2nc(N[C@@H](C)c3ncc(F)cn3)ncc2Cl)n[nH]1 [AZD1480, reference compound]",Stat3 nuclear translocation,Stat3 [2],effectively suppressed
Nc1nc2c(ncn2[C@@H]2O[C@H](COP(=O)(O)O)[C@@H](O)[C@H]2O)c(=O)[nH]1 [GMP],effect on Stat5a/b activation and transcriptional activity,Stat5a/b [1]; [20],no effect
Nc1ncnc2c1ncn2[C@@H]1O[C@H](COP(=O)(O)O)[C@@H](O)[C@H]1O [AMP],effect on Stat5a/b activation and transcriptional activity,Stat5a/b [1]; [20],no effect
"O=P(O)(O)OC[C@H]1O[C@@H](n2cnc3c(NCc4ccccc4)ncnc32)[C@H](O)[C@@H]1O [IST5-002, N6-benzyladenosine-5-monophosphate]",IC50,Stat5a [3],1.5 µM
same,IC50,Stat5b,3.5 µM
same,concentration that blocked Bcr-Abl-induced Stat5a/b phosphorylation,Stat5a/b [4],5 µM
same,Bcr-Abl tyrosine phosphorylation levels,Bcr-Abl,did not affect
same,IC50,Stat5a/b [5],12 µM
same,IC50,Stat5a/b [6],24.8 µM
same,Phosphorylation of Jak2,Jak2,unaffected
same,inhibition of kinases in a panel of 50 kinases,panel of 50 kinases,no specific inhibition
same,IC50,Stat5a [7],11 µM
same,concentration that abrogated Stat5a nuclear translocation,Stat5a [8],15 µM
same,reduction of binding of Stat5a/b to its DNA target sequence,Stat5a/b [9],approximately 50%
same,Stat3 nuclear translocation,Stat3 [2],no demonstrable effect
same,transcriptional activity of Stat3,Stat3 [10],failed to block
same,expression of Bcl-xL and cyclin D1,Bcl-xL and cyclin D1,reduced expression
same,CISH expression change,[11],−2.3 fold
same,Cyclin D2 expression change,[11],−2.3 fold
same,Myc expression change,[11],−1.7 fold
same,Pim1 expression change,[11],−1.7 fold
same,Pim2 expression change,[11],−1.7 fold
same,SOCS3 expression change,[11],−1.3 fold
same,TRIB2 expression change,[11],−1.4 fold
same,increase in dead cells,CWR22Rv1 cells [12],5 fold
same,increase of nucleosomal DNA fragmentation,CWR22Rv1 cells [13],230%
same,increase in caspase-3 activation,caspase-3,3 fold
same,fraction of dead cells (sub-G1) in cell cycle analysis,LNCaP and CWR22Rv1 cells,increased the fraction of dead cells
same,viability of CWR22Rv1 cells depleted of Stat5a/b (shStat5a/b),CWR22Rv1 cells [14],did not further affect
same,decrease in the number of viable PC cells expressing control shRNA,CWR22Rv1 cells [14]; CWR22Rv1,40%
same,viability of cell lines from other tissues,"[15]; A549, CAPAN, T47D, HT1080, HepG2, COS-7",not affected
same,viability of cells with high Stat5a/b activation,"[15]; CWR22Rv1 and K562, side-by-side",suppressed viability
same,viability of cell lines with low or no Stat5a/b activation,"[15]; RC170N normal prostate epithelial cell line, HT1080",did not affect viability
same,decrease of nuclear Stat5a/b content in tumors,[16]; 25 mg/kg i.p. daily,60%
same,decrease of nuclear Stat5a/b content in tumors,[16]; 50 mg/kg i.p. daily,78%
same,decrease of nuclear Stat5a/b content in tumors,[16]; 100 mg/kg i.p. daily,90%
same,Tumor growth,"[16]; 25, 50 or 100 mg/kg i.p. daily, all treatment groups vs control groups",significantly (P<0.001) suppressed
same,viable tumor cells in xenograft tumors,[16]; IST5-002 groups vs. vehicle,massive loss of viable tumor cells
same,Intratumor levels of nuclear Stat3,[16]; any of the doses tested,not altered
same,patient-derived PCs that responded by extensive loss of viable epithelium,patient-derived PCs,Eight out of 11
same,concentration at which loss of viable epithelium started,patient-derived PCs; responders,25 µM
same,growth of imatinib-sensitive and -resistant CML cells,[17],blocked the growth
same,apoptosis in cell cycle analysis,[18],increase in apoptosis
same,number of viable colonies of primary CML cells,primary CML cells,dramatic decrease
same,activity of PAK1/2,PAK1/2,no specific inhibition
same,viability of EBV-immortalized B-cells that express no active Stat5a/b,"[19]; 12878, 3798 cell lines",only marginal or no effect
same,viability of SUP-B15 (Bcr-Abl-driven ALL cell line),[19],decreased viability
"Nc1nc(F)nc2c1ncn2[C@@H]1O[C@H](CO)[C@@H](O)[C@@H]1O [Fludarabine, fludarabine]",Stat1 phosphorylation and activation,Stat1,inhibit
same,Stat5 activity,Stat5,not affecting
